Test results published in ChEMBL document CHEMBL1123133, “1H-2-Benzopyran-1-one derivatives, microbial products with pharmacological activity. Conversion into orally active derivatives with antiinflammatory and antiulcer activities” (J Med Chem, 1985).

How the values were obtained:
Rattus norvegicus [1] = assay: Concentration 5c detected in blood of rat 1 hr after an oral dose of 200 mg/kg of the compound; type: ADME, organism-based; design: dose 200 mg/kg, route oral; details: in vivo
In short: (§1)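 Male Wistar rats (120–160 g, 5–7 per group) fasted 24 h, then given 200 mg/kg orally as the HCl salt in a glycerin/HCO-60 formulation (drug/glycerin/HCO-60 1/12/0.05 by weight) in aqueous solution. At 1 or 3 h, jugular blood was citrated and plasma was ethanol-deproteinized, then analysed by reverse-phase HPLC at 254 nm. Values were recovery-corrected from blood spiked at 50 μg/mL and are means of 6–7 rats.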

Rattus norvegicus [2] = assay: Concentration 5c detected in blood of rat 3 hr after an oral dose of 200 mg/kg of the compound; type: ADME, organism-based; design: dose 200 mg/kg, route oral; details: in vivo; in short: as §1
Rattus norvegicus [3] = assay: Concentration 6c detected in blood of rat 1 hr after an oral dose of 200 mg/kg of the compound; type: ADME, organism-based; design: dose 200 mg/kg, route oral; details: in vivo; in short: as §1
Rattus norvegicus [4] = assay: Concentration 6c detected in blood of rat 3 hr after an oral dose of 200 mg/kg of the compound; type: ADME, organism-based; design: dose 200 mg/kg, route oral; details: in vivo; in short: as §1
[5] = Solubility in water, tested as a HCl salt; type: physicochemical; details: read-out: S
In short: (§2)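 HCl salts suspended in excess in water or 10 mM phosphate buffer pH 7.5, sonicated 10 min at 20 °C to saturation, centrifuged; supernatant quantified by HPLC.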

[6] = Lipid solubility measured as chloroform-water partition coefficient; type: physicochemical
In short: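 Partition between chloroform and 10 mM phosphate buffer pH 7.5 (1:1 volume); drug at 1 mg/mL initially in aqueous phase, shaken 20 min at 20 °C, centrifuged, both phases quantified by HPLC. HCl salts used.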

Rattus norvegicus [7] = assay: % recovery of the compound, compound 1 and compound 6a from whole blood of 7 wistar rats after an oral dose of the compound; type: ADME, organism-based; details: in vivo
Cavia porcellus = assay: Antiinflammatory activity evaluated as Minimum effective oral dose that inhibits dextran UV erythema in guinea pig; type: functional
Rattus norvegicus [8] = assay: Antiinflammatory activity evaluated as Minimum effective oral dose that inhibits bradykinin paw edema in rat; type: functional
Rattus norvegicus [9] = assay: Antiinflammatory activity evaluated as Minimum effective oral dose that inhibits carrageenan paw edema in rat; type: functional
Rattus norvegicus [10] = assay: Antiinflammatory activity evaluated as Minimum effective oral dose that inhibits dextran paw edema in rat; type: functional
Rattus norvegicus [11] = assay: Antiinflammatory activity evaluated as Minimum effective oral dose that inhibits adjuvant arthritis in rats; type: functional
In short: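 Adjuvant arthritis: male Sprague-Dawley rats (180–200 g), 8–10 per group, injected in right hind paw with Mycobacterium butyricum powder in corn oil (0.6 mg/0.1 mL). Oral dosing started 1 h after adjuvant, then daily for 18 days; observed 28 days. Minimum effective dose recorded.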

[12] = Acute toxicity evaluated as oral lethal dose in rat; type: organism-based; details: in vivo
In short: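 Oral dosing of male Wistar rats (120-140 g), given as HCl salt; LD50 derived from mortality over 7 days.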

Rattus norvegicus [13] = assay: Gastroprotective activity as % protection against stress ulcers in 5 rats after an intraperitoneal dose of 12.5 mg/kg; type: functional
In short: (§3)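 Stress ulcer by restraint and water immersion: male Wistar rats (160–180 g), fasted 24 h, given test compound po or ip as HCl salt in aqueous glycerin/HCO-60 formulation (1/12/0.05 by weight). Vehicle-only controls. After 1 h, restrained in net cage and immersed in 21 °C water for 6 h. Percent ulcer inhibition calculated; five rats per dose.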

Rattus norvegicus [14] = assay: Gastroprotective activity as % protection against stress ulcers in 5 rats after an intraperitoneal dose of 25 mg/kg; type: functional; in short: as §3
Rattus norvegicus [15] = assay: Gastroprotective activity as % protection against stress ulcers in 5 rats after an intraperitoneal dose of 50 mg/kg; type: functional; in short: as §3
Rattus norvegicus [16] = assay: Gastroprotective activity as % protection against stress ulcers in 5 rats after an oral dose of 100 mg/kg; type: functional; in short: as §3
Rattus norvegicus [17] = assay: Gastroprotective activity as % protection against stress ulcers in 5 rats after an oral dose of 12.5 mg/kg; type: functional; in short: as §3
Rattus norvegicus [18] = assay: Gastroprotective activity as % protection against stress ulcers in 5 rats after an oral dose of 25 mg/kg; type: functional; in short: as §3
Rattus norvegicus [19] = assay: Gastroprotective activity as % protection against stress ulcers in 5 rats after an oral dose of 50 mg/kg; type: functional; in short: as §3
[20] = Solubility in phosphate buffer, tested as a HCl salt; type: physicochemical; in short: as §2
Rattus norvegicus [21] = assay: Concentration 5b detected in blood of rat 1 hr after an oral dose of 200 mg/kg of the compound; type: ADME, organism-based; design: dose 200 mg/kg, route oral; details: in vivo
In short: (§4)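 Male Wistar rats (120–160 g), 5–7 per group, fasted 24 h, given 200 mg/kg orally as aqueous HCl salt formulation (drug/glycerin/HCO-60 1/12/0.05 by weight). Jugular blood taken under ether at 1 or 3 h into citric acid; plasma deproteinized with ethanol (acetone for 5d) and analysed by C18 HPLC at 254 nm. Values recovery-corrected, mean of 6–7 rats.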

Rattus norvegicus [22] = assay: Concentration 5b detected in blood of rat 3 hr after an oral dose of 200 mg/kg of the compound; type: ADME, organism-based; design: dose 200 mg/kg, route oral; details: in vivo; in short: as §4
Rattus norvegicus [23] = assay: Concentration 5a detected in blood of rat 3 hr after an oral dose of 200 mg/kg of the compound; type: ADME, organism-based; design: dose 200 mg/kg, route oral; details: in vivo; in short: as §4
Rattus norvegicus [24] = assay: Concentration 6a detected in blood of rat 1 hr after an oral dose of 200 mg/kg of the compound; type: ADME, organism-based; design: dose 200 mg/kg, route oral; details: in vivo; in short: as §4
Rattus norvegicus [25] = assay: Concentration 6a detected in blood of rat 3 hr after an oral dose of 200 mg/kg of the compound; type: ADME, organism-based; design: dose 200 mg/kg, route oral; details: in vivo; in short: as §4
Rattus norvegicus [26] = assay: % recovery 1 and compound 6a from whole blood of 7 wistar rats after an oral dose of the compound; type: ADME, organism-based; details: in vivo
Rattus norvegicus [27] = assay: Concentration 5a detected in blood of rat 1 hr after an oral dose of 200 mg/kg of the compound; type: ADME, organism-based; design: dose 200 mg/kg, route oral; details: in vivo; in short: as §4
Rattus norvegicus [28] = assay: Concentration 6f detected in blood of rat 1 hr after an oral dose of 200 mg/kg; ND is Not Detected; type: ADME, organism-based; design: dose 200 mg/kg, route oral; details: in vivo; in short: as §4
Rattus norvegicus [29] = assay: Concentration 6f detected in blood of rat 3 hr after an oral dose of 200 mg/kg; ND is Not Detected; type: ADME, organism-based; design: dose 200 mg/kg, route oral; details: in vivo; in short: as §4
Rattus norvegicus [30] = assay: Concentration 1 detected in blood of rat 1 hr after an oral dose of 200 mg/kg; ND is Not Detected; type: ADME, organism-based; design: dose 200 mg/kg, route oral; details: in vivo; in short: as §4
Rattus norvegicus [31] = assay: Concentration 1 detected in blood of rat 3 hr after an oral dose of 200 mg/kg; ND is Not Detected; type: ADME, organism-based; design: dose 200 mg/kg, route oral; details: in vivo; in short: as §4
Rattus norvegicus [32] = assay: Concentration 5f detected in blood of rat 1 hr after an oral dose of 200 mg/kg of the compound; ND is Not Detected; type: ADME, organism-based; design: dose 200 mg/kg, route oral; details: in vivo; in short: as §4
Rattus norvegicus [33] = assay: Concentration 5f detected in blood of rat 3 hr after an oral dose of 200 mg/kg; ND is Not Detected; type: ADME, organism-based; design: dose 200 mg/kg, route oral; details: in vivo; in short: as §4
Rattus norvegicus [34] = assay: Concentration 6d detected in blood of rat 3 hr after an oral dose of 200 mg/kg of the compound; type: ADME, organism-based; design: dose 200 mg/kg, route oral; details: in vivo; in short: as §4
Rattus norvegicus [35] = assay: Concentration 1 detected in blood of rat 3 hr after an oral dose of 200 mg/kg; ND is Not Detected.; type: ADME, organism-based; design: dose 200 mg/kg, route oral; details: in vivo; in short: as §4
Rattus norvegicus [36] = assay: Concentration 5d detected in blood of rat 1 hr after an oral dose of 200 mg/kg of the compound; type: ADME, organism-based; design: dose 200 mg/kg, route oral; details: in vivo; in short: as §4
Rattus norvegicus [37] = assay: Concentration 5d detected in blood of rat 3 hr after an oral dose of 200 mg/kg of the compound; type: ADME, organism-based; design: dose 200 mg/kg, route oral; details: in vivo; in short: as §4
Rattus norvegicus [38] = assay: Concentration 6d detected in blood of rat 1 hr after an oral dose of 200 mg/kg of the compound; type: ADME, organism-based; design: dose 200 mg/kg, route oral; details: in vivo; in short: as §4

SMILES	solubility [5] [µg/mL]	P [6]	Recovery (Rattus norvegicus [7]) [%]	ED50 (Cavia porcellus) [mg/kg]	ED50 (Rattus norvegicus [8]) [mg/kg]	ED50 (Rattus norvegicus [9]) [mg/kg]	ED50 (Rattus norvegicus [10]) [mg/kg]	EDmin (Rattus norvegicus [11]) [mg/kg]	LD50 [12] [mg/kg]	Protection (Rattus norvegicus [13]) [%]	Protection (Rattus norvegicus [14]) [%]	Protection (Rattus norvegicus [15]) [%]	Protection (Rattus norvegicus [16]) [%]	Protection (Rattus norvegicus [17]) [%]	Protection (Rattus norvegicus [18]) [%]	Protection (Rattus norvegicus [19]) [%]	solubility [20] [µg/mL]	other results
CCCNC1CC(=O)OC1C(O)C(=O)NC(CC(C)C)C1Cc2cccc(O)c2C(=O)O1 (stereo not given)	> 100000	260	40	12	69	124	43	15	1080	44	66	89	100	17	78	94	1600	Concentration (Rattus norvegicus [1]): 14200 ng/mL; Concentration (Rattus norvegicus [2]): 3400 ng/mL; Concentration (Rattus norvegicus [3]): 6400 ng/mL; Concentration (Rattus norvegicus [4]): 3400 ng/mL
CCNC1CC(=O)OC1C(O)C(=O)NC(CC(C)C)C1Cc2cccc(O)c2C(=O)O1 (stereo not given)	> 100000	43	20	13	182	> 200	47	20	1250	66	76	100	89	33	56	78	11000	Concentration (Rattus norvegicus [21]): 17500 ng/mL; Concentration (Rattus norvegicus [22]): 8300 ng/mL
CNC1CC(=O)OC1C(O)C(=O)NC(CC(C)C)C1Cc2cccc(O)c2C(=O)O1 (stereo not given)	1500	3750									33	56	66	17	11	56	990	Concentration (Rattus norvegicus [23]): 1200 ng/mL; Concentration (Rattus norvegicus [24]): 3100 ng/mL; Concentration (Rattus norvegicus [25]): 1100 ng/mL; Recovery (Rattus norvegicus [26]): 50%; Concentration (Rattus norvegicus [27]): 3800 ng/mL
CNc1ccccc1		> 19																
CCCCCCNC1CC(=O)OC1C(O)C(=O)NC(CC(C)C)C1Cc2cccc(O)c2C(=O)O1 (stereo not given)	1600	3000	80								17	11	44		11	44	5	Concentration (Rattus norvegicus [28]): Not detected; Concentration (Rattus norvegicus [29]): Not detected; Concentration (Rattus norvegicus [30]): Not detected; Concentration (Rattus norvegicus [31]): Not detected; Concentration (Rattus norvegicus [32]): Not detected; Concentration (Rattus norvegicus [33]): Not detected
CCCCNC1CC(=O)OC1C(O)C(=O)NC(CC(C)C)C1Cc2cccc(O)c2C(=O)O1 (stereo not given)	100000	1700	30								44	89	89	17	33	66	370	Concentration (Rattus norvegicus [34]): 1800 ng/mL; Concentration (Rattus norvegicus [35]): Not detected; Concentration (Rattus norvegicus [36]): 2300 ng/mL; Concentration (Rattus norvegicus [37]): 2300 ng/mL; Concentration (Rattus norvegicus [38]): 2000 ng/mL
